According to article PMC4272346 (Biochemistry, 2013):

Tests used:
NS3h [1] = biological target: T1, NS3h (Hepatitis C virus genotype 1b, UniProt Q9WMX2); assay: Electrophoretic mobility shift assay of NS3h-Cy5-dT15 complex; format: binding
NS3h [2] = biological target: T1, NS3h; assay: ATPase assay 1: DNA; format: biochemical
NS3h [3] = biological target: T1, NS3h; assay: ATPase assay 2: NS3h-catalyzed ATP hydrolysis in the absence of nucleic acids; format: biochemical
NS3h [4] = biological target: T1, NS3h; assay: Differential scanning calorimetry; format: binding; details: 10 μM NS3h, 300 μM ATA
Summary of the method: (§1)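 Where present, dT20 was at 10 μM, and the test compound was at 10 μM–5 mM. Samples were heated 20–100 °C at 1 °C/min, with a repeat scan of the same sample as baseline. Fitting used a scaled two-state model. For the NS3h-dT20 samples, Tm versus compound concentration was fitted to a dose-response equation.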

NS3h-dT20 complex = NS3h-dT20 complex (Hepatitis C virus genotype 1b, UniProt Q9WMX2); assay: DSC of pre-assembled NS3h-dT20 complex; format: binding
Summary of the method: as §1

NS3h [5] = biological target: T1, NS3h; assay: Isothermal titration calorimetry; format: binding
Summary of the method: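 NS3h was dialysed overnight into 25 mM MOPS pH 7.0, 1.25 mM MgCl2, 0.01% Tween 20, quantified by A280 (ε 52,360 M−1cm−1) and used at 20 μM. The test compound was 250 μM in dialysis buffer, given as 16 injections of 3 μl at 300 s intervals at 5 °C, with the first injection excluded. Baseline was zeroed on the mean of the last three injections, then fitted to an independent sites model. Three titrations were run.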

NS3h_D290N = assay: FP-based DNA binding assay, displacement from mutant; parameters: species or system hepatitis C virus; details: Cy5-dT15 displacement at EC85 of protein
Summary of the method: (§2)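 Fluorescence polarization displacement using C-terminally His-tagged NS3h helicase domain mutants and wildtype. Each protein was at its EC85 from titration, with the test compound added in DMSO. Excitation 635 nm, emission 667 nm. IC50 came from dose-response fits, and Ki from Cheng-Prusoff using protein EC50 and concentration, assuming competition with DNA.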

NS3h_E291Q = assay: as above; parameters: species or system hepatitis C virus; details: Cy5-dT15 displacement at EC85 of protein
Summary of the method: as §2

NS3h_H369K = assay: as above; parameters: species or system hepatitis C virus; details: Cy5-dT15 displacement at EC85 of protein
Summary of the method: as §2

NS3h_E493Q = assay: as above; parameters: species or system hepatitis C virus; details: Cy5-dT15 displacement at EC85 of protein
Summary of the method: as §2

NS3h R467E = assay: as above; parameters: species or system hepatitis C virus; details: Cy5-dT15 displacement at EC85 of protein
Summary of the method: as §2

full-length NS3 = full-length NS3 (Hepatitis C virus genotype 1b, UniProt Q9WMX2); assay: Studies repeated with full-length NS3 with and without NS4A; details: presence and absence of NS4A
NS3h (wildtype) [6] = details: read-out: IC50, polarization shift of a Cy5 labeled oligonucleotide; NS3h bound to Cy5-labeled DNA oligonucleotide; ref 11 (Mukherjee et al.); cited from earlier work
NS3h (wildtype) [7] = biological target: T2, NS3h (wildtype) (Hepatitis C virus (genotype 1b, con1; …, UniProt Q9WMX2 1192-1657); assay: ITC
NS3h (wildtype) [8] = biological target: T2, NS3h (wildtype); assay: EMSA

`O=C(O)C1=CC(=C(c2ccc(O)c(C(=O)O)c2)c2ccc(O)c(C(=O)O)c2)C=CC1=O` [ATA, aurintricarboxylic acid] gave an IC50 (NS3h [1]) of 4 µM, a Ki (NS3h [2]) of 1.4 ± 0.2 µM and a Ki (NS3h [3]) of 0.45 ± 0.15 µM. For the same molecule, the “Change in enthalpy of unfolding (ΔΔH)” value (NS3h [4]) was -218 kJ/mol, the “Increase of unfolding temperature of NS3h” value (NS3h [4]) was 8 °C and the EC50 (NS3h-dT20 complex) was roughly 500 µM. The “Maximum decrease of Tm of NS3h-dT20 complex” value (NS3h-dT20 complex; NS3h and dT20 10 μM each, dose response fit) was 11 ± 3 °C, the Kd (NS3h [5]) was 1.3 ± 0.2 µM and the “ATA monomers binding per NS3h (stoichiometry)” value (NS3h [5]; 20 μM NS3h titrated with 250 μM ATA, 5 °C) was 1.5. The ΔH of binding (NS3h [5]; ITC, 5 °C) was -13.4 ± 0.6 kJ/mol, the ΔS of binding (NS3h [5]; at 5 °C) was 63 J/mol K and the “−TΔS of binding” value (NS3h [5]; at 5 °C) was -17.5 kJ/mol. The ΔG of binding (NS3h [5]; at 5 °C, from Kd) was -30.9 ± 0.3 kJ/mol, the “Relative Ki (Cheng-Prusoff) compared with wildtype NS3h” value (shortened to “Relative Ki (Cheng-Prusoff)”) (NS3h_D290N) was “notably lower” and the “Relative Ki (Cheng-Prusoff)” value (NS3h_E291Q) was “notably lower”. The “Relative Ki (Cheng-Prusoff)” value (NS3h_H369K) was “similar”, the “Relative Ki (Cheng-Prusoff)” value (NS3h_E493Q) was “higher” and the “Relative Ki (Cheng-Prusoff)” value (NS3h R467E) was “higher”. The “Sensitivity of full-length NS3 compared with NS3h” value (full-length NS3) was “not noted any differences in the sensitivity” and the IC50 (NS3h (wildtype) [6]) was 1.4 µM.

TTTTTTTTTTTTTTTTTTTT (ssDNA) [dT20]: binds (NS3h (wildtype) [7]).

TTTTTTTTTTTTTTT (ssDNA) [Cy5-dT15]: binds (NS3h (wildtype) [8]).
